{
  "source": "ChEMBL document CHEMBL4732088",
  "about": "“Identification and optimization of piperlongumine analogues as potential antioxidant and anti-inflammatory agents via activation of Nrf2” (Eur J Med Chem, 2021)",
  "key": {"PC-12 [1]": {"tested_on": "PC-12", "assay": "Protection against H2O2-induced mitochondrial dysfunction in rat PC12 cells assessed as change in mitochondrial membrane potential at 5 uM pretreated with compound followed by H2O2 addition by JC-1 staining based flow cytometry (reference value: 78.7 %)", "type": "functional", "how_it_was_run": "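Mitochondrial membrane potential in PC12 cells pretreated with compound (5, 10, 20 μM), then exposed to H₂O₂ (200 μM) or 6-OHDA (150 μM). JC-1 staining, red-to-green fluorescence shift read by flow cytometry. Mean ± SD, n = 3.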"}, "PC-12 [2]": {"tested_on": "PC-12", "assay": "Protection against H2O2-induced apoptosis in rat PC12 cells assessed as necrotic cells at 10 uM incubated for 24 hrs by annexin V FITC/propidium iodide staining based flow cytometry (reference value: 0.6 %)", "type": "functional"}},
  "data": [
    {"smiles": "CCN(C)C(=O)N1CCN(C(=O)/C=C/c2ccc(F)cc2)C1=O", "values": [
      {"measurement": "Activity", "setting": "PC-12 [1]", "result": 86.7, "unit": "%"},
      {"measurement": "Activity", "setting": "PC-12 [2]", "result": 0.2, "unit": "%"}
    ]}
  ]
}
